# SENP8 block-1 – SENP8 (human) protease inhibition; Q96LD8; recombinant SENP8, Nedd8 substrate fluorescence; inhibition, % at 20 µM; 360,000 compounds, 0.64% hits; AID 602440; in the data active means inhibition mostly above about 40%, no sharp cut-off; inactive means mostly below about 27%
# SENP7 inh – SENP7 protease inhibition | recombinant SENP7, Z-RLRGG-aminoluciferin luminescence, 40 min | Q9BQF6 | 330,000 compounds, 1.5% hits | inhibition, % at 5 µM;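 active means inhibition above about 50% at the single test dose, limit read from the data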;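 further: plate controls were DMSO with enzyme for no effect and no enzyme buffer wells for full effect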
# Target sequence (Q9BQF6 706-1050 limits assumed): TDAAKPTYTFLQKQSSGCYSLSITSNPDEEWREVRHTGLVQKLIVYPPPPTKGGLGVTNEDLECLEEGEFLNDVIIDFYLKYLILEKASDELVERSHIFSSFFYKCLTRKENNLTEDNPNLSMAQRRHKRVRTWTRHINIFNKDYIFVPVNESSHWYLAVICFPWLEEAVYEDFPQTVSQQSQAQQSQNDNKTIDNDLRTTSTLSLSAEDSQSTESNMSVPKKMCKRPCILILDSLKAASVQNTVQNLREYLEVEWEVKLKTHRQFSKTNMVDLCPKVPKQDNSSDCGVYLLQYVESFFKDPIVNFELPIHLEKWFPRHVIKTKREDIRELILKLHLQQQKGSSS
# SENP1 inh – blocks the human SENP1 SUMO protease catalytic domain | recombinant SENP1 catalytic domain, CyPet-SUMO1-YPet FRET cleavage | AID 624204 | Q9P0U3 | 360,000 compounds, 0.21% hits | inhibition, % at 10 µM;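 active means inhibition at least 30% at 10 µM, raw YFP signal under a set limit, fluorescence ratio 0.5 to 1.5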;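 further: 0% = enzyme with DMSO and 100% = no enzyme wells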
#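 Assay system: hSENP1 catalytic domain, recombinant. Amount: SENP1 enzyme, 20 pM final. Schedule: 50 min reaction, RT, dark. Technique: FRET, CFP and YFP emission. Control set: no-enzyme wells low, DMSO-plus-enzyme wells high control.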
# SENP8 block-2 – SENP8 protease inhibition | Q96LD8 | purified SENP8, Z-RLRGG-aminoluciferin cleavage, luminescence | 330,000 compounds, 1.2% hits | inhibition, % at 10 µM; in the data active means inhibition above about 50%
# SENP6 block – inhibitors of human SENP6 protease | inhibition, % at 10 µM | 330,000 compounds, 1.8% hits | AID 2599 | Q9GZR1 | Recombinant SENP6 catalytic domain, aminoluciferin luminescence;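 active means inhibition above about 50% at the single tested dose, limit read from the data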;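 further: plate controls were DMSO wells with enzyme for no effect and DMSO wells lacking enzyme for full effect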
# SENP8 confirm – human SENP8 inhibition, confirmed; shares compounds with SENP7 inh; Recombinant SENP8, Z-RLRGG-aminoluciferin luminescence, 60 min; inhibition, % at 12.5 µM; 6,200 compounds, 40% hits; AID 488912;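 active means mean inhibition across replicates above about 50%, limit read from the data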
# SENP6 confirm – human SENP6 inhibition, confirmed; 6,200 compounds, 58% hits; inhibition, % at 12.5 µM; shares compounds with SENP7 inh; recombinant SENP6, Z-RLRGG-aminoluciferin luminescence
# SENP7 confirm – confirmation of human SENP7 protease inhibitors. shares compounds with SENP7 inh. recombinant SENP7, Z-RLRGG-aminoluciferin luminescence, 40 min. inhibition, % at 12.5 µM. 6,200 compounds, 69% hits. AID 488917
# Casp3 SENP sel – selectivity test for SENP inhibitors: human caspase-3 inhibition; 6,200 compounds, 60% hits; shares compounds with SENP7 inh; purified caspase-3, Z-DEVD-aminoluciferin luminescence, 60 min; inhibition, % at 12.5 µM;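 active means mean inhibition above about 50%, limit read from the data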;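 further: plate controls were enzyme with DMSO for no effect and wells without caspase-3 for full effect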
# Target sequence (P42574 28-227 limits assumed): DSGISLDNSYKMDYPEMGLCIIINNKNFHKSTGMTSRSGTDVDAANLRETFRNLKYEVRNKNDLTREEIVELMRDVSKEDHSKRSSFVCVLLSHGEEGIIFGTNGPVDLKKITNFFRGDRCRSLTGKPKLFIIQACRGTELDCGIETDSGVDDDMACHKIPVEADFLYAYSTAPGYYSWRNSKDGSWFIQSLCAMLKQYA
# Luc interf – interferes with luciferase luminescence in SENP counter-screen. shares compounds with SENP7 inh. Pre-incubated SENP8/Z-RLRGG-aminoluciferin, luciferase luminescence interference. inhibition, % at 12.5 µM. 6,200 compounds, 39% hits. AID 488919;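 active means mean inhibition above about 50% when retested at one dose, limit read from the data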;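 further: plate controls were DMSO wells with completed reaction for no effect and substrate without enzyme for full effect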
# Numbers without * were called inactive; x = no result given. The list is not random: actives were taken first. Their share in the collection is about 2.5%.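 How the source made its calls, unless noted: active means mean inhibition above about 50% in the one-dose retest (limit read from the data); inactive means the rest.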
SMILES,SENP8 block-1,SENP7 inh,SENP1 inh,SENP8 block-2,SENP6 block,SENP8 confirm,SENP6 confirm,SENP7 confirm,Casp3 SENP sel,Luc interf
c1ccc(-c2noc(-c3ccc4c(c3)OCO4)n2)cc1,-8,100*,2,93*,97*,92*,88*,96*,94*,31
COCCCNC(=O)c1cccn2c(=O)c3cc4ccccc4cc3nc12,-94,30,25,85*,82*,-19,-10,-6,-9,-5
O=C(/C=C/c1ccc2c(c1)OCO2)c1ccc(F)cc1,-83,34,-5,25,45,x,x,x,x,x
CC1(C)Cc2c(C#N)c(N)n(-c3ccccc3)c(=S)c2CO1,-136,10,-53,11,4,x,x,x,x,x
O=C(Nc1ccc(OC(F)(F)F)cc1)c1ccc2ccccc2n1,3,4,0,3,22,x,x,x,x,x
CCn1c(/C=C/c2cc[n+](C)cc2)nc2ccccc21,-436,3,-24,9,8,x,x,x,x,x
COc1cc(OC)cc(C(=O)Nc2ccc3c(c2)OCCO3)c1,14,96*,-1,92*,98*,-4,95*,102*,96*,95*
Nc1n[nH]c(N)c1N=Nc1ccccc1,27,4,2,-2,-5,x,x,x,x,x
Cc1cccc(NC(=O)C(=O)NNC(=O)c2ccc(C(C)(C)C)cc2)c1,4,-4,0,10,-7,x,x,x,x,x
O=C(c1cc(-c2cccc(O)c2)on1)N1CCCCC1,4,68*,2,61*,-8,7,67*,91*,78*,73*
O=C(Nc1nc(-c2ccc([N+](=O)[O-])cc2)cs1)c1c(F)cccc1F,7,5,4,2,-11,x,x,x,x,x
Cc1cc(C)cc(OCC(=O)Nc2ccc(N3CCCCC3)cc2)c1,6,1,3,9,2,x,x,x,x,x
N#CC(Cc1cccs1)c1nc2ccccc2[nH]1 (centres undefined),-34,x,-29,x,x,x,x,x,x,x
CC1=NN(c2ccccc2)C(=O)/C1=C\c1ccc(Br)s1,17,44,1,2,20,x,x,x,x,x
COCCNc1nc(NCc2cc(-c3ccc(OC)cc3)no2)c2sccc2n1,-24,x,0,x,x,x,x,x,x,x
O=C(Nc1ccc(Br)cn1)c1ccc2ccccc2c1,0,61*,3,-11,-1,-9,-7,-2,8,3
COc1ccc(C(=O)N/N=C(\C)CC(=O)Nc2cccc(C(F)(F)F)c2)cc1,-3,3,0,-2,-17,x,x,x,x,x
Cc1ccc2nc(SCC(=O)N3CCCc4ccccc43)nc(=O)n2c1,18,x,2,x,x,x,x,x,x,x
CCOC(=O)c1ccc(-n2c(C)nc3ccc(Br)cc3c2=O)cc1,4,-4,3,5,-14,x,x,x,x,x
c1csc(CNc2nc(NCC3CCCCC3)c3sccc3n2)c1,-17,x,0,x,x,x,x,x,x,x
COC(=O)c1ccc(NC(=O)Nc2ccc(F)cc2F)cc1,4,88*,-3,64*,81*,12,12,77*,72*,6
O=C1OC2(CCCCC2)OC(=O)C1=CNc1ccc2c(c1)OCO2,-58,1,-1,-2,1,x,x,x,x,x
COc1ccc(/C=C/c2nnc(NC(C)=O)s2)cc1,-442,40,-75,38,37,x,x,x,x,x
CCn1c(SCC(=O)N/N=C/c2ccccc2OCC(=O)O)nnc1-c1ccccc1,x,-4,x,1,70*,-3,0,-3,6,7
CCN(C[C@H]1N[C@@](C)(C(=O)OC)[C@H]2C(=O)N(C)C(=O)[C@@H]12)C(=O)COc1ccccc1,15,11,1,-4,12,x,x,x,x,x
SMILES,SENP8 block-1,SENP7 inh,SENP1 inh,SENP8 block-2,SENP6 block,SENP8 confirm,SENP6 confirm,SENP7 confirm,Casp3 SENP sel,Luc interf
COc1cccc(NC(=O)c2ccc3nc(C)sc3c2)c1,16,89*,1,72*,91*,80*,81*,95*,87*,84*
CCN(CC)CCn1c(=S)[nH]c2cc(C(=O)NCCc3ccc(OC)c(OC)c3)ccc2c1=O,-32,x,-3,x,x,x,x,x,x,x
CC(=O)c1sc(N/N=C\c2ccc(N(C)C)cc2)nc1C,-301,82*,-26,31,77*,20,54*,95*,48,16
CN(C)c1ccc(/C=C/C(=O)c2ccc3c(c2)OCO3)cc1,-381,88*,-42,88*,91*,95*,94*,101*,83*,66*
O=S(=O)(Cc1ccccc1)N1CCNCC1,16,2,1,1,-4,x,x,x,x,x
COc1ccc(NC(=S)Nc2cccc3ccccc23)cc1OC,-376,63*,-23,77*,88*,4,11,4,1,3
Cc1ccc(-c2nnc(-c3cccc4ccccc34)o2)cc1,-496,x,2,x,x,x,x,x,x,x
COc1cccc(NC(=O)Nc2ccc3nc(C)c(C)nc3c2)c1,-283,46,9,39,54*,11,36,58*,59*,7
CCOC(=O)c1ccccc1N/C=C/C(=O)c1ccccc1,-310,31,-55,8,50*,32,36,64*,36,34
Cc1ccc(NC(=S)c2ccncc2)c(C)c1,11,8,1,-10,10,x,x,x,x,x
CNC(C)C#Cc1ccc2c(=O)c3cc(C)c(C)cc3oc2c1 (centres undefined),-316,-4,-7,67*,93*,33,23,47,30,71*
Cc1ccc(NC(=O)CSC(C)C(=O)OCc2cc(=O)oc3cc(O)ccc23)cc1 (centres undefined),-490,x,-103,x,x,x,x,x,x,x
N#Cc1c(/N=C/c2cccnc2)sc2c1CCCC2,32,-10,-1,35,55*,57*,56*,67*,28,56*
COc1cccc(CN2CCN(C(=O)c3oc4c(F)cccc4c3C)CC2=O)c1,1,10,-1,7,87*,-20,-17,-5,-9,-6
COc1ccc(NS(=O)(=O)c2ccc(NC(=O)C(CCSC)NC(N)=O)cc2)cc1 (centres undefined),24,4,1,-5,-18,x,x,x,x,x
